SUMO HTRF inh = inhibitors of in vitro SUMOylation cascade, primary screen, biochemical, HTRF, uHTS. SUMO-conjugating enzyme UBC9 (Homo sapiens), P63279. HTRF SUMOylation assay, SAE1/SAE2 + UBC9. inhibition, % at 35 µM. 290,000 compounds, 0.36% hits. AID 2006, 2009; in the data active = inhibition above about 50%, passing the limit was not always enough; inconclusive = no clear call, values can overlap the other calls
Target sequence (P63279 whole entry, looked up): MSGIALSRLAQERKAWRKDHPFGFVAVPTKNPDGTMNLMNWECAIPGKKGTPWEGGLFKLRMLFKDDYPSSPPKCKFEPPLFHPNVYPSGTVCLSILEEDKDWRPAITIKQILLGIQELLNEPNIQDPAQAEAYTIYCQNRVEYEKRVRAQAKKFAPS
NS3 helicase inh = inhibitors of HCV NS3 helicase, primary screen, biochemical, Cy5 molecular beacon fluorescence | 290,000 compounds, 0.56% hits | inhibition, % at 10.9 µM | NS3 helicase DNA unwinding;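 active = inhibition above the mean of all tested compounds plus 3 SD, set per campaign, cut at about 35% in these data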
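System: NS3 helicase fragment of HCV / Schedule: 1 h at 25 °C / Control set: DMSO alone as 0% and 110 µM thioflavine S as 100% / Reagent: Cy5/quencher beacon DNA duplex and ATP to start / Technique: Cy5 fluorescence / Replication: singlicate / Evaluation: % inhibition of end-to-start signal ratio versus controls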
IMP-1 inh = IMP-1 metallo-beta-lactamase inhibitors, primary screen, biochemical, epi-absorbance readout, Pseudomonas aeruginosa enzyme | 290,000 compounds, 0.45% hits | purified IMP-1, nitrocefin hydrolysis, epi-absorbance fluorescence | inhibition, % at 5.6 µM;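 active = inhibition above the mean plus 3 SD of all compounds in the same screening run, cut at about 4.5% in these data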
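system = purified recombinant IMP-1 beta-lactamase | amount = 0.2 nM IMP-1, as dispensed | medium = HEPES buffer pH 7.1 with ZnSO4 and Brij 35 | times = 25 °C, 15 min preincubation, 25 min reaction | detection = plate fluorescence quenching by hydrolysis product, ex 480/em 530 nm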
PHOSPHO1 inh = PubChem AID 1565. Phosphoethanolamine/phosphocholine phosphatase (Homo sapiens), Q8TCT1. recombinant PHOSPHO1, absorbance phosphatase assay. inhibition, % at 13.3 µM. 290,000 compounds, 1.1% hits; in the data active = inhibition above about 60%
Target sequence (Q8TCT1 whole entry, looked up): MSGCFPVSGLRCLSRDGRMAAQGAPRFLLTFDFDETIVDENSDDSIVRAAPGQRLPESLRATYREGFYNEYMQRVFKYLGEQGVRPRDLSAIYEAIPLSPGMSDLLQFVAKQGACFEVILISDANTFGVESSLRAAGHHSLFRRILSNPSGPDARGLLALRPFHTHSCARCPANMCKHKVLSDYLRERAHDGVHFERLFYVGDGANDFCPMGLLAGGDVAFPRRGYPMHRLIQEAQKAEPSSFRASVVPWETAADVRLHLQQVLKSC
VIM-2 inhibitor = VIM-2 metallo-beta-lactamase inhibitors, primary screen, biochemical, epi-absorbance readout, Pseudomonas aeruginosa enzyme. purified VIM-2, nitrocefin hydrolysis, epi-absorbance fluorescence. inhibition, % at 5.6 µM. 290,000 compounds, 0.89% hits. AID 1527, 2009;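 active = inhibition above the mean of all tested compounds plus 3 SD, cutoff set per screening run, cut at about 7.5% in these data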;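 also: red hydrolysis product quenches plate fluorescence so inhibitors raise well fluorescence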
core dimer inh = inhibitors of HCV core protein dimerization, primary screen, biochemical, TR-FRET, high-throughput | inhibition, % at 5 µM | 300,000 compounds, 0.33% hits | AID 1899, 2009 | TR-FRET GST/Flag-core106 dimerization, 1536-well;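 active = inhibition above the mean of all tested compounds plus 3 SD, set per screening campaign, cut at about 45% in these data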
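Assay system: GST-tagged and Flag-tagged HCV core protein residues 1-106 / Times: compound-protein-antibody incubation 4 h at 22.5 °C / Signal: time-resolved FRET, ex 340 nm, em 617 and 671 nm / Evaluation: % inhibition based on acceptor/donor emission ratio / Benchmarks: wells lacking GST-core106 and wells with excess unlabelled core106 / Repeats: singlicate, one well per compound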
Of the large screens only hits and unclear results are named; the others gave an inactive call. Rows were chosen to be rich in hits. Some 3.1% of all compounds tested hit in one or more screens of this group.

COc1ccc2c(Cl)c(C(=O)NN3CCN(C)CC3)sc2c1	VIM-2 inhibitor 8.5
CSC1=NS(=O)(=O)c2c(C)nn(C)c2S1	PHOSPHO1 inh 90
CCCCCC1CCC(c2ccc(/C(N)=N/O)cc2)CC1 (stereo unspecified)	none
Cc1cccc(-c2nc(NCCCN3CCOCC3)c3ccccc3n2)c1	VIM-2 inhibitor 7.7
O=C(O)C1C2C=CC(C2)C1C(=O)Nc1ccccc1Br (stereo unspecified)	IMP-1 inh 32
CN(c1ccccc1)c1ccc(/C=C(\CCC(=O)O)c2nc3ccccc3s2)cc1[N+](=O)[O-]	core dimer inh 60 (no result: SUMO HTRF inh)
CC(CCc1ccccc1)NC(=O)C(Cc1ccccc1)NC(N)=O (stereo unspecified)	none
CC(C)(CO)C(O)C(=O)NCCCO (stereo unspecified)	none (no result: SUMO HTRF inh, NS3 helicase inh, IMP-1 inh, PHOSPHO1 inh, VIM-2 inhibitor)
Cc1ccccc1OCC(=O)N/N=C/c1ccc([N+](=O)[O-])o1	none
COC(=O)C(C)Sc1ccc2nnc(-c3ccc(F)cc3)n2n1 (stereo unspecified)	PHOSPHO1 inh 65
Cc1c(C(=O)N2CCNCC2)oc2ccccc12	none (no result: core dimer inh)
O=C(NC(=S)Nc1ccc(Cc2ccncc2)cc1)c1ccccc1F	PHOSPHO1 inh 62.9
O=C(COc1ccc2c3c(c(=O)oc2c1)CCCC3)N[C@@H](Cc1ccccc1)C(=O)O	none
O=C(NC1CCOc2ccccc21)c1ccc(Cl)nc1 (stereo unspecified)	none
CCn1c(SCC(=O)Nc2nccs2)nnc1-c1ccc(S(=O)(=O)N2CCCCCC2)cc1	none
COc1ccc(Cl)cc1Nc1cc(C)nc2nc(C)nn12	VIM-2 inhibitor 10.0
O=C1OC(c2ccccc2)c2ccc3ccccc3c21 (stereo unspecified)	VIM-2 inhibitor 9.5
c1ccc(-n2ncc3c2ncn2nc(-c4ccco4)nc32)cc1	core dimer inh 52
CCCc1cc(=O)oc2cc(OCC(=O)Nc3ccc(S(N)(=O)=O)cc3)ccc12	IMP-1 inh 15.3 (no result: SUMO HTRF inh)
COc1cccc(=O)c2c(C)n(-c3cc(C)cc(C)c3)c(C)c12	none
COc1ccc(S(=O)(=O)N2CCN(c3ccc(F)cc3)CC2)cc1C(=O)N1CCOCC1	none
Cc1cc(C)c2c(N)c3cccc(C)c3nc2n1	VIM-2 inhibitor 18.1
O=C(Nc1nnc(SCC(=O)N2CCOCC2)s1)C1CC(=O)N(c2ccc(F)cc2)C1 (stereo unspecified)	core dimer inh 53.3
NC(=O)CSc1ncc(-c2ccccc2)[nH]1	PHOSPHO1 inh 73.8
CCc1ccc2c(CC(=O)Nc3nnc(C4CC4)s3)coc2c1	IMP-1 inh 61.0
COc1cccc(N2CC(C)Cn3c2nc2c3c(=O)[nH]c(=O)n2C)c1 (stereo unspecified)	none (no result: core dimer inh)
Cc1occc1-c1n[nH]c(=S)n1C	none
c1ccc(-c2nc(NCCCN3CCOCC3)c3ccccc3n2)cc1	VIM-2 inhibitor 10
O=C(CSc1ccccc1)Nc1ccccc1C(=O)O	none
Cn1c(CCN2CCOCC2)nc2cc(NC(=O)c3cccs3)ccc21	PHOSPHO1 inh 64.3
CSc1nc(SCCN(C)C)c2c3c(sc2n1)COC(C)(C)C3	VIM-2 inhibitor 8.9
CN1C(=O)Cc2cc(S(=O)(=O)N3CCN(c4ccccc4F)CC3)ccc21	none
c1ccc(-c2nn3c(C4COc5ccccc5O4)nnc3s2)cc1 (stereo unspecified)	none (no result: SUMO HTRF inh, PHOSPHO1 inh, core dimer inh)
O=S(=O)(c1ccc(Oc2ncnc3scc(-c4ccccc4)c23)cc1)N1CCOCC1	core dimer inh 50
O=C(Nc1nnc(SCc2ccccn2)s1)C1CC(=O)N(c2ccc(F)cc2)C1 (stereo unspecified)	core dimer inh 54.7
C#Cc1ccc([C@@H]2C=C(C(=O)NCc3ccccc3)O[C@H](OCCCCO)C2)cc1	core dimer inh 52 (no result: SUMO HTRF inh, NS3 helicase inh, IMP-1 inh, PHOSPHO1 inh, VIM-2 inhibitor)
Cc1cccc(N2CCN(C(=O)c3cc(S(=O)(=O)N4CCOCC4)cn3C)CC2C)c1 (stereo unspecified)	none
Cn1c(CSc2nc3ccccc3s2)n[nH]c1=S	PHOSPHO1 inh 72.8
CCN(c1ccccc1)c1cc2ccccc2c(=O)[nH]1	SUMO HTRF inh 61.3
CC(=O)NC(CC(=O)NC1CCCc2ccccc21)c1ccccc1 (stereo unspecified)	none
Cc1nnc(SCC(=O)Nc2sc3c(c2C#N)CCCCC3)n1N	PHOSPHO1 inh 61.3
Cc1ccc(S(=O)(=O)Nc2ccc(Br)cc2C(NCC(=O)O)c2ccccc2)cc1 (stereo unspecified)	none
Cc1nn(C(C)C(=O)NNC(=S)Nc2ccc(Cl)cc2)c(C)c1[N+](=O)[O-] (stereo unspecified)	PHOSPHO1 inh 94
CCN(CC)C(=O)COc1ccc2oc(-c3ccco3)cc(=O)c2c1	SUMO HTRF inh 53
CCc1ccc(C(=O)COC(=O)c2cccnc2Cl)cc1	none
COc1ccc(S(=O)NC2CCCCC2)c(OC)c1C (stereo unspecified)	PHOSPHO1 inh 86.6
COc1ccc2[nH]c(CN3CCC(CO)(CCOc4ccccc4)CC3)c(C)c2c1	none
Cn1nc(C(C)(C)C)c(NC(=O)c2cccs2)c1C(C)(C)C	none
Nc1sc2c([n+]1CCCS(=O)(=O)[O-])CCCC2	none
COc1ccc(NCc2nnc(SCC(=O)c3ccc(OC)cc3)o2)cc1	none
NC(=O)c1c(NC(=O)CSc2nnc(-c3ccco3)n2-c2ccccc2)sc2c1CCC2	PHOSPHO1 inh 81.6, core dimer inh 72.3
CCN(CC)S(=O)(=O)c1cccc(NC(=O)COC(=O)CCC(=O)c2cccs2)c1	PHOSPHO1 inh 73
CCC(Sc1nnc(-c2ccc(C)c(Cl)c2)n1CC)C(=O)Nc1nccs1 (stereo unspecified)	PHOSPHO1 inh 62
CNS(=O)(=O)c1cc(NC(=O)c2cnc(SC)n2-c2ccccc2)ccc1C	none
O=C(c1c(F)cccc1F)N1CCCC(c2nc(-c3ccc(F)cc3)no2)C1 (stereo unspecified)	PHOSPHO1 inh 61.5
CCN(CC(=O)Nc1ccc(NC(C)=O)cc1)CC(=O)Nc1cccc(Cl)c1	none

Source: PubChem
